Data on five molecules can be found in ChEMBL document CHEMBL4052583, “A Potent, Selective, and Orally Bioavailable HCV NS5A Inhibitor for Treatment of Hepatitis C Virus: (S)-1-((R)-2-(Cyclopropanecarboxamido)-2-phenylacetyl)-N-(4-phenylthiazol-2-yl)pyrrolidine-2-carboxamide” (J Med Chem, 2017).

The nature of data set [1]: Clearance in Sprague-Dawley rat at 1 mg/kg, iv after 1 to 24 hrs by HPLC-MS/MS method. Format: ADME, organism-based. The note with it: in vivo. Summed up:
(§1)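 Rats received a single intravenous dose of 1 mg/kg. Clearance (mL/min/kg), steady-state volume of distribution (L/kg), half-life (h) and AUC (ng/mL×h) were reported as mean ± spread.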

Data set [2] can be described thus: Tmax in Sprague-Dawley rat at 5 mg/kg, po after 1 to 24 hrs by HPLC-MS/MS method. Format: ADME, organism-based. The note with it: in vivo. In short, it runs like this: (§2)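 Rats were dosed orally at 5 mg/kg. Tmax (h), Cmax (ng/mL), AUC (ng/mL×h) and oral bioavailability F (%) were reported.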
The nature of data set [3]: Half life in Sprague-Dawley rat at 1 mg/kg, iv after 1 to 24 hrs by HPLC-MS/MS method. Format: ADME, organism-based. The settings on record: in vivo. In short, it runs like this:
as §1

A short description of data set [4]: AUC in Sprague-Dawley rat at 1 mg/kg, iv after 1 to 24 hrs by HPLC-MS/MS method. The note with it: in vivo. Format: ADME, organism-based. Summed up:
as §1

Data set [5] can be described thus: Inhibition of NS5A in HCV genotype 1b Ava5 infected in human HuH7 cells containing Ava5-EG(D4AB)SEAP subgenomic replicons assessed as reduction in viral replicon growth incubated for 1 day by Phospha-light assay method. Format: cell-based, Hepatitis C virus subtype 1b. The settings on record: Hepatitis C virus, Ava5, 24 h. A general note: In antiviral work, replicon cells carry a viral genome segment that copies itself.

Data set [6] is described as follows: Cytotoxic activity against human HuH7 cells containing HCV subgenomic replicons Ava5-EG(D4AB)SEAP by MTS assay. Format: cell-based, Huh-7.
The nature of data set [7]: AUC in Sprague-Dawley rat at 5 mg/kg, po after 1 to 24 hrs by HPLC-MS/MS method. Format: ADME, organism-based. The settings on record: in vivo. In short, it runs like this:
as §2

A short description of data set [8]: Half life in Sprague-Dawley rat at 5 mg/kg, po after 1 to 24 hrs by HPLC-MS/MS method. Format: ADME, organism-based. The note with it: in vivo.
Data set [9] can be described thus: Volume of distribution at steady state in Sprague-Dawley rat at 1 mg/kg, iv after 1 to 24 hrs by HPLC-MS/MS method. Format: ADME, organism-based. The settings on record: in vivo, read-out: Vdss. Summed up:
as §1

Data set [10] in a line: Cmax in Sprague-Dawley rat at 5 mg/kg, po after 1 to 24 hrs by HPLC-MS/MS method. Format: ADME, organism-based. Also on record: dose 5 mg/kg, route oral. The settings on record: in vivo. Summed up:
as §2

Data set [11] can be described thus: Oral bioavailability in Sprague-Dawley rat at 5 mg/kg after 1 to 24 hrs by HPLC-MS/MS method. Format: ADME, organism-based. The settings on record: in vivo. In short, it runs like this: as §2
The nature of data set [12]: Selectivity index, ratio of CC50 for cytotoxic activity against human HuH7 cells containing HCV subgenomic replicons Ava5-EG(D4AB)SEAP to IC50 for inhibition of NS5A in HCV genotype 1b Ava5 infected in human HuH7 cells containing Ava5-EG(D4AB)SEAP subgenomic replicons.

SMILES strings stand for the structures.

By clearance is commonly meant the volume of plasma or blood freed of the substance per unit of time. A higher clearance goes with a high capacity for elimination. One may read the Tmax as the time from dosing to the highest level. What is called half-life is the time needed for the level to fall by half in the phase considered. The low end stands for fast loss, the high end for slow loss. By AUC is commonly meant the area under the concentration-time curve, a measure of exposure. Read a low AUC as low exposure. As usually defined, the EC50 is the midpoint of the concentration-response curve. What is called CC50 is the concentration at which the toxic effect on the cells reaches its halfway point. Higher therefore signals lower toxicity to the cells. The Cmax is the peak of the concentration-time curve. As usually defined, the bioavailability is dose-corrected exposure relative to a reference, in per cent. A low value points to poor availability.

As to `O=C(Nc1nc(-c2ccccc2)cs1)[C@@H]1CCCN1C(=O)[C@H](NC(=O)N1CCCC1)c1ccccc1`, the clearance in [1] was 55.1 mL/min/kg. Besides, in data set [2], the Tmax was 2.8 h. Moreover, the half-life in data set [3] was 0.5 h; in data set [8] it was 2.4 h. The exposure (AUC) in data set [4] amounted to 311 ng·h/mL; in data set [7], 288 ng·h/mL. Besides, the EC50 in data set [5] is 3.1 nM. In data set [6], the 50% cytotoxic concentration (CC50) was over 50000 nM. Besides, in data set [9], the Vd was 1.1 L/kg. In data set [10], the maximum concentration (Cmax) is 63.9 ng/mL. The molecule further registered a bioavailability in data set [11] of 20.4%.

`O=C(N[C@@H](C(=O)N1CCC[C@H]1C(=O)Nc1nc(-c2ccccc2)cs1)c1ccccc1)c1ccccc1`: the clearance in data set [1] amounted to 44.8 mL/min/kg. Also, the time to peak (Tmax) in data set [2] was found to be 2.3 h. The half-life in data set [3] is 2.3 h; in data set [8], 2.7 h. In addition, the exposure (AUC) in [4] was 367 ng·h/mL; in data set [7], 588 ng·h/mL. In addition, the EC50 in data set [5] came out at 15 nM. For the same molecule, the CC50 in data set [6] was over 50000 nM. Also, the Vd in data set [9] worked out at 4.2 L/kg. Besides, the concentration in data set [10] peaked (Cmax) at 109 ng/mL. In data set [11], this molecule registered a bioavailability of 31%.

For the molecule `O=C(N[C@@H](C(=O)N1CCC[C@H]1C(=O)Nc1nc(-c2ccccc2)cs1)c1ccccc1)C1CC1`, the clearance in data set [1] was found to be 27.1 mL/min/kg. Further, the Tmax in data set [2] was 0.8 h. Besides, the figures for the half-life in data set [3] and in data set [8] were 1.3 h and 2.8 h, respectively. Further, the AUC in [4] was determined as 635 ng·h/mL; in [7] it was 1440 ng·h/mL. Further, the EC50 in data set [5] turned out to be 4.6 nM. The CC50 in data set [6] is over 50000 nM. In addition, in [9], the Vd is 1.32 L/kg. Moreover, the Cmax in data set [10] was 260 ng/mL. This molecule also had a bioavailability in data set [11] of 45%. Further, in [12], the “Ratio CC50/EC50” value is listed as over 10000.

Turning to `O=C(N[C@@H](C(=O)N1CCC[C@H]1C(=O)Nc1nc(-c2ccccc2)cs1)c1ccccc1)c1ccncc1`, in data set [1], the clearance amounted to 62.2 mL/min/kg. Also, in [2], the time of peak concentration (Tmax) came to 0.7 h. In addition, the half-life was 0.5 h in [3] and 4.5 h in data set [8]. Also, the AUC in data set [4] is 296 ng·h/mL; in [7] it was 125 ng·h/mL. In [5], the EC50 was determined as 3.8 nM. The molecule further returned a CC50 in data set [6] of over 50000 nM. In addition, the Vd in data set [9] worked out at 1.8 L/kg. In data set [10], this molecule had a Cmax of 58.3 ng/mL. In data set [11], this molecule showed a bioavailability of 10.1%.

Regarding `O=C(Nc1nc(-c2ccccc2)cs1)[C@@H]1CCCN1C(=O)[C@H](NC(=O)N1CCOCC1)c1ccccc1`, in data set [1], the clearance was found to be 38.4 mL/min/kg. The Tmax in [2] was 0.8 h. Besides, the half-life in data set [3] was 0.46 h; in data set [8], 1.6 h. Further, the results for the AUC in [4] and in data set [7] were 436 ng·h/mL and 404 ng·h/mL, respectively. For the same molecule, the EC50 in data set [5] came to 0.92 nM. The molecule further displayed a CC50 in data set [6] of over 50000 nM. In addition, the Vd in [9] worked out at 1.04 L/kg. For the same molecule, the concentration in [10] peaked (Cmax) at 247 ng/mL. The molecule further returned a bioavailability in [11] of 18.7%.
